The list is not random: actives were taken first. Their share in the collection is about 2.2%.
NF-kB neuron act: raises NF-kB expression in human neuronal cells | 190,000 tested, 1.6% active | fold change at 12.5 µM | NF-kB reporter expression; hits give high values; in the data active means fold change above about 3.3
FLuc inh counter: inhibits firefly luciferase, flagging false hits in luciferase inhibition screens; ATPLite firefly luciferase biochemical luminescence, 10 min; 200,000 tested, 1.5% active; inhibition, % at 10 µM; P08659;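 active means inhibition above about 50% when tested at 10 µM, limit read from the data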
Target sequence (P08659 whole entry, looked up): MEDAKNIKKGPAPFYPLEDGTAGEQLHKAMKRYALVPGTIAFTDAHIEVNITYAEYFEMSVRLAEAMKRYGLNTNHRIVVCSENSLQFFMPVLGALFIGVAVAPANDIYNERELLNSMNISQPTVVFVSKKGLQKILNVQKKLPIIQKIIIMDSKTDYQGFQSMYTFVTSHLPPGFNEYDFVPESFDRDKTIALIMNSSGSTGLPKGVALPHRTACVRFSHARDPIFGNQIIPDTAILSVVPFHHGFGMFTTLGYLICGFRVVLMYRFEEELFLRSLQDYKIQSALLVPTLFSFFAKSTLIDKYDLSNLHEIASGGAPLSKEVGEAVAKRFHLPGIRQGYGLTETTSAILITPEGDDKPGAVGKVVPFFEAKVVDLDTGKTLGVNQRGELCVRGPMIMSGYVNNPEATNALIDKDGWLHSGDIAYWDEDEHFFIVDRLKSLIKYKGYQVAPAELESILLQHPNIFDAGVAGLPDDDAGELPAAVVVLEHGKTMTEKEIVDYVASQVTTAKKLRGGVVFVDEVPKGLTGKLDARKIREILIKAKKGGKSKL
FLuc act counter: affects firefly luciferase, flagging false hits in luciferase stimulation screens; P08659; ATPlite luciferase biochemical, luminescence, 10 min; 0 = ATP-free wells, 1 = DMSO control; activation factor at 10 µM; 200,000 tested, under 10 active;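 active means luciferase activation factor, scaled between plate controls, of at least 2 with compound at 10 µM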
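Material: luciferase plus luciferin reagent, cell-free. Medium: PBS buffer for ATP. Also added: ATP substrate, dispensed from a 10.24 µM working solution in PBS. Doses: test compounds dosed from 2 mM stocks in 100% DMSO. Incubation: 10 min post-reagent at room temperature. Technique: light output (luminescence). Read-out basis: luminescence gain marking luciferase activators.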
C8 TRAIL sens: caspase-8 TRAIL sensitization; AID 624354; NB7+C8 cells + TRAIL, ATPlite viability luminescence; 360,000 tested, 1% active; inhibition (viability loss, TRAIL sensitization), % at 10 µM;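 active means compounds causing at least 50% loss of cell viability in the single-dose screen, relative to plate controls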
PPC-1+TRAIL kill: PPC-1 cancer cell killing with TRAIL present. cell killing (% activity), % at 4 µM or 5 µM. 220,000 tested, 0.41% active. AID 1443. PPC-1 cells + TRAIL, ATPLite viability luminescence;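 active means cell killing above 50% in the first pass at 4 µM, then a duplicate retest at 5 µM averaging 50% or more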
APP 5'UTR act: APP 5'UTR luciferase reporter activation | activation, % at 2 µM | SH-SY5Y APP 5'UTR luciferase reporter, luminescence; zero percent = DMSO vehicle wells | 190,000 tested, 1% active | AID 1276;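 active means activation above a set limit, based on mean plus 3 SD of controls, cut at about 140% in these data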
Large screens that a line does not name were inactive.

O=C(N/N=C/c1ccc(F)cc1)c1ccccc1	FLuc inh counter 75
CC(=O)N1C[C@H]2CON(C)[C@H]2C[C@H]1c1cccc(-c2ccc(C#N)cc2)c1	none (no result: NF-kB neuron act, FLuc inh counter, FLuc act counter, PPC-1+TRAIL kill, APP 5'UTR act)
O=c1c2ccccc2cnn1Cc1ccc(Cl)c(Cl)c1	none (no result: NF-kB neuron act, FLuc inh counter, FLuc act counter, PPC-1+TRAIL kill, APP 5'UTR act)
Clc1ccccc1C=NNc1ccccn1	none (no result: NF-kB neuron act, FLuc inh counter, FLuc act counter, PPC-1+TRAIL kill, APP 5'UTR act)
S=C1NC(c2cccs2)=CC(c2ccc(Br)cc2)N1 (centres undefined)	NF-kB neuron act 4
Cc1cc(C)c(C#N)c(SCC(=O)Nc2nnc(-c3ccccc3)s2)n1	none
CCc1nc2c(OCc3ccc(C#N)cc3)cccn2c1N(C)C(=O)c1cccs1	none (no result: NF-kB neuron act, FLuc inh counter, FLuc act counter, PPC-1+TRAIL kill, APP 5'UTR act)
O=c1[nH][nH]c2c1[C@H](c1ccc(Cl)cc1)O[C@H](C1CC1)C2	none (no result: NF-kB neuron act, FLuc inh counter, FLuc act counter, PPC-1+TRAIL kill, APP 5'UTR act)
COc1cccc(C(=O)Nc2ccc(C(=O)O)cc2)c1	none
CCc1nnc(/N=C/c2c(O)n(-c3ccc(Cl)cn3)c(=O)c3ccccc23)s1	FLuc inh counter 66
O=[N+]([O-])c1ccc(N=Nc2c(O)[nH]c3ccc(F)cc23)cc1	C8 TRAIL sens 54 (no result: NF-kB neuron act, FLuc inh counter, FLuc act counter, PPC-1+TRAIL kill, APP 5'UTR act)
c1ccc(CCc2nc(-c3ccccn3)no2)cc1	none
O=C1C(=C2CCc3ccccc32)Cc2ccccc21	C8 TRAIL sens 51 (no result: NF-kB neuron act, FLuc inh counter, FLuc act counter, PPC-1+TRAIL kill, APP 5'UTR act)
C/C(=N\NC(=O)c1ccncc1)c1cccc(NC(=O)c2ccc(C(C)(C)C)cc2)c1	C8 TRAIL sens 80 (no result: NF-kB neuron act, FLuc inh counter, FLuc act counter, PPC-1+TRAIL kill, APP 5'UTR act)
c1ccc(CN=C2NN=C(c3cc4ccccc4o3)CS2)cc1	none
CCCCOC(=O)Nc1nc2ccccc2s1	NF-kB neuron act 5.4
COc1cccc(C(=O)Nc2ccc(C3CC3(Cl)Cl)cc2)c1 (centres undefined)	NF-kB neuron act 5.7, FLuc inh counter 58, C8 TRAIL sens 49
Clc1ccccc1OCc1nc(-c2ccccn2)no1	NF-kB neuron act 6.5, FLuc inh counter 51, APP 5'UTR act 171
COc1cc(CNc2ccc(N3CCCC3)cc2)ccc1OCc1ccccc1	none
Clc1ccc(-c2cnc(Oc3ccccc3)nc2)cc1	APP 5'UTR act 138
C/C(=N\NC(=O)c1cc(O)ccc1O)c1cccc(NC(=O)c2ccc(Cl)cc2)c1	C8 TRAIL sens 58 (no result: NF-kB neuron act, FLuc inh counter, FLuc act counter, PPC-1+TRAIL kill, APP 5'UTR act)
CC1CCN(c2ccc(NC(=O)c3ccc([N+](=O)[O-])o3)cc2)CC1	C8 TRAIL sens 94 (no result: NF-kB neuron act, FLuc inh counter, FLuc act counter, PPC-1+TRAIL kill, APP 5'UTR act)
CCCCC(CC)CN=C(N)NC(N)=NCCCCCCN=C(N)NC(N)=NCC(CC)CCCC (centres undefined)	C8 TRAIL sens 95 (no result: NF-kB neuron act, FLuc inh counter, FLuc act counter, PPC-1+TRAIL kill, APP 5'UTR act)
O=C(N/N=C/C1CCCCC1)c1cc(Cl)ccc1O	FLuc inh counter 50
C(=NNc1ccc2ccccc2n1)c1ccccn1	C8 TRAIL sens 87 (no result: NF-kB neuron act, FLuc inh counter, FLuc act counter, PPC-1+TRAIL kill, APP 5'UTR act)
CC(C)n1c(-c2ccc(N(C)C)cc2)nc2ccccc21	APP 5'UTR act 170
COC(=O)c1cnc(SCC(=O)c2ccccc2)n1C	none (no result: NF-kB neuron act, FLuc inh counter, FLuc act counter, PPC-1+TRAIL kill, APP 5'UTR act)
Cc1ccc(NC(=O)C2CCCN(c3ncccn3)C2)cc1F (centres undefined)	NF-kB neuron act 3.5
COc1cc(CNc2ccc(N3CCCC3)cc2)ccc1OCc1ccccc1F	FLuc inh counter 57
C/C(=N\NC(=O)c1cc(O)ccc1O)c1cccc(NC(=O)c2cccc(Cl)c2)c1	none (no result: NF-kB neuron act, FLuc inh counter, FLuc act counter, PPC-1+TRAIL kill, APP 5'UTR act)
O=C(N/N=C/c1ccc(Br)cc1)c1ccc(Br)o1	NF-kB neuron act 3.5, FLuc inh counter 58
Cc1cc(C)c2c(=O)n3c(nc2c1)C(CC(C)C)NC(=O)c1cccnc1-3 (centres undefined)	none (no result: NF-kB neuron act, FLuc inh counter, FLuc act counter, PPC-1+TRAIL kill, APP 5'UTR act)
Cc1cc(C2=NNC(=NC3CC3)SC2)c(C)n1-c1ccccc1F	FLuc inh counter 96, C8 TRAIL sens 95, PPC-1+TRAIL kill 64
Cc1ccc(C(=O)/C=C/c2ccc3c(c2)OCO3)o1	FLuc inh counter 80
COc1ccc(N=Nc2n(C)c3ccccc3[n+]2C)cc1	PPC-1+TRAIL kill 92 (no result: NF-kB neuron act, FLuc inh counter, FLuc act counter, C8 TRAIL sens, APP 5'UTR act)
Cc1ccc(C(=O)/C=C/c2ccc(Br)cc2)o1	none
Cc1ccc(N=C2N=C(N)c3ccccc32)cc1C	none (no result: NF-kB neuron act, FLuc inh counter, FLuc act counter, PPC-1+TRAIL kill)
O=C(Nc1ccc(S(=O)(=O)N2CCCCCC2)cc1)c1ccco1	NF-kB neuron act 3.8
Cc1ccccc1-c1nc(-c2ccc(NC(=O)c3ccc4c(c3)OCO4)cc2)no1	none
Cc1nn(C)c(C)c1CNC(=O)Nc1ccc(Cl)cc1	none
COc1cccc(C(=O)NC2=NCCS2)c1	FLuc inh counter 52
COc1ccc(Cl)cc1-c1nc(-c2ccc(NC(=O)c3ccncc3)cc2)no1	none (no result: NF-kB neuron act, FLuc inh counter, FLuc act counter, PPC-1+TRAIL kill)
c1ccc2oc(C3=NNC(=NC4CC4)SC3)cc2c1	FLuc inh counter 79 (no result: APP 5'UTR act)
O=C(N/N=C/c1ccco1)c1ccccn1	none
COc1ccc2nc(NC(=O)Cc3cccs3)sc2c1	none
Cc1ccc(/C=C/C(=O)N2CCc3ccccc3C2)cc1	FLuc inh counter 51
COc1cccc(/C=C/C(=O)Oc2ccc(C(=O)c3ccc(F)cc3)cc2)c1	none
CCOC(=O)N1CCN(C(C(=O)NC2CCCC2)C(C)C)CC1 (centres undefined)	none (no result: NF-kB neuron act, FLuc inh counter, FLuc act counter, PPC-1+TRAIL kill, APP 5'UTR act)
COc1ccc(-c2cc3ccc(F)cc3cn2)cc1	C8 TRAIL sens 57 (no result: NF-kB neuron act, FLuc inh counter, FLuc act counter, PPC-1+TRAIL kill, APP 5'UTR act)
O=C(NCc1ccccn1)Nc1cccc(NC(=O)NCc2ccccn2)c1	none
O=C(NCc1ccccc1)c1cc(C2CCCN(S(=O)(=O)c3cccs3)C2)on1 (centres undefined)	none (no result: NF-kB neuron act, FLuc inh counter, FLuc act counter, PPC-1+TRAIL kill, APP 5'UTR act)
O=C1C(=NO)CCCc2ccccc21	none (no result: NF-kB neuron act, FLuc inh counter, FLuc act counter, PPC-1+TRAIL kill, APP 5'UTR act)
